Experimental data taken from ChEMBL document CHEMBL1135711, “Evaluation of the Dmt-Tic pharmacophore: conversion of a potent delta-opioid receptor antagonist into a potent delta agonist and ligands with mixed properties” (J Med Chem, 2002).
Square brackets hold non-standard residues; d marks the D form. Peptide text beside a SMILES is read from it. * marks the point of attachment. ξ: configuration not given here. Dmt = Cc1cc(O)cc(C)c1C[C@H](N)C(=O)O; Tic = O=C(O)[C@@H]1Cc2ccccc2CN1; ξTic = O=C(O)C1Cc2ccccc2CN1; NHBn = c1ccc(CN*)cc1; NHPh = c1ccc(N*)cc1

Key:
[1] = molecular target: T1, Delta-type opioid receptor (Mus musculus, UniProt P32300); assay: Opioid receptor delta 1 or Opioid receptor mu 1 antagonist activity tested in mouse vas deferens (MVD) along with, naloxone; assay type: functional, tissue-based; conditions: read-out: pA2 (converted)
[2] = molecular target: Mu-type opioid receptor (Mus musculus, UniProt P42866); assay: Opioid receptor delta 1 or Opioid receptor mu 1 antagonist activity tested in mouse vas deferens (MVD) along with N,N-dimethyl-Dmt-Tic-OH; assay type: functional, tissue-based; conditions: read-out: pA2 (converted)
[3] = species on record: Mus musculus; assay: Delta or Mu antagonist activity tested in mouse vas deferens (MVD) along with, naloxone; conditions: read-out: pA2 (converted)
[4] = species on record: Mus musculus; assay: Delta or Mu antagonist activity tested in mouse vas deferens (MVD) along with N,N-dimethyl-Dmt-Tic-OH; conditions: read-out: pA2 (converted)
[5] = molecular target: Delta-type opioid receptor (Rattus norvegicus, UniProt P33533); assay: Binding affinity at Opioid receptor delta 1 using rat brain receptor (P2 synaptosome) assay; assay type: tissue-based
In short: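 Competition binding at equilibrium on rat brain P2 synaptosomes with [3H]DPDPE for δ sites, in 50 mM HEPES pH 7.5 with MgCl2, protease inhibitors and glycerol. Incubation 120 min at 23-24 °C, then GF/C filtration and ice-cold Tris/BSA washes. Nonspecific binding defined by 2 µM DPDPE. 5-8 graded doses over 2-3 log units.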

[6] = molecular target: Mu-type opioid receptor (Rattus norvegicus, UniProt P33535); assay: Binding affinity for rat brain P2 synaptosome Opioid receptor mu 1; assay type: tissue-based
In short: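 Equilibrium competition binding on rat brain P2 synaptosomes with [3H]DAGO for µ sites, in 50 mM HEPES pH 7.5 with MgCl2, protease inhibitors and glycerol. 120 min at 23-24 °C, GF/C filtration, ice-cold Tris/BSA washes. Nonspecific binding defined by 2 µM DAGO. 5-8 graded doses over 2-3 log units.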

[7] = molecular target: T2, Mu-type opioid receptor (Cavia porcellus, UniProt P97266); assay: Negative logarithm of the molar concentration of an agonist to produce 50% of the maximum effect in guinea pig ileum (mu receptor) determined by Salvadori et al.; assay type: functional, tissue-based
[8] = molecular target: Delta-type opioid receptor (Mus musculus) (UniProt P32300); assay: Molar concentration required to double the agonist concentration to achieve the original response in mouse vas deferens (MVD); assay type: functional, tissue-based
[9] = molecular target: T1, Delta-type opioid receptor; assay: Negative logarithm of the molar concentration required to double the agonist concentration to achieve the original response in mouse vas deferens (MVD); assay type: functional, tissue-based; conditions: read-out: pA2 (converted)
[10] = molecular target: T2, Mu-type opioid receptor; assay: Negative logarithm of the molar concentration of an agonist to produce 50% of the maximum effect in guinea pig ileum (mu receptor) determined; assay type: functional, tissue-based

T2 sequence (P97266 whole entry): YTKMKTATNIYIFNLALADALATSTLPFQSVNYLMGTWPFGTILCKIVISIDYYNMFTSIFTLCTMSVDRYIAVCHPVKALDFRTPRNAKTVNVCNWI
Delta-type opioid receptor (Rattus norvegicus, UniProt P33533), sequence (P33533 whole entry): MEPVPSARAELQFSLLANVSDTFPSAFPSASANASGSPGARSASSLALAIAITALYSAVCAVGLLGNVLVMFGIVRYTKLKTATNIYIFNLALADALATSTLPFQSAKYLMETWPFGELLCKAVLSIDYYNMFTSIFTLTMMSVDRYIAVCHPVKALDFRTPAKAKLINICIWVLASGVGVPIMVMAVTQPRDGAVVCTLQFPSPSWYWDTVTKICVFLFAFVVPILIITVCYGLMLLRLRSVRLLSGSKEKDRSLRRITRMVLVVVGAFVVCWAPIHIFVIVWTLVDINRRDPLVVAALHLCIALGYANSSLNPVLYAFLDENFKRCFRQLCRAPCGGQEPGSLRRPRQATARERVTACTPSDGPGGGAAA
Mu-type opioid receptor (Rattus norvegicus, UniProt P33535), sequence (P33535 whole entry): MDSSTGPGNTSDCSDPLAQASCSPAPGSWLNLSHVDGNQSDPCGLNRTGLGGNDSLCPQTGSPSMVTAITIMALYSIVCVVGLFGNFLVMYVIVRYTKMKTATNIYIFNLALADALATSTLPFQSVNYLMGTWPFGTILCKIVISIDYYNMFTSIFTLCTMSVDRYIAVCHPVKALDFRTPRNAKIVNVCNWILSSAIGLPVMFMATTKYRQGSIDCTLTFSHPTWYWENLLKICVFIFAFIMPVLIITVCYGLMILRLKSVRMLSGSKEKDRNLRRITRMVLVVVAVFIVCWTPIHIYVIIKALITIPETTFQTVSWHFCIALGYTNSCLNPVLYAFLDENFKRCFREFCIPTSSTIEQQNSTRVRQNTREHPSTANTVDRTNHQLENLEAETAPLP
T1 sequence (P32300 whole entry): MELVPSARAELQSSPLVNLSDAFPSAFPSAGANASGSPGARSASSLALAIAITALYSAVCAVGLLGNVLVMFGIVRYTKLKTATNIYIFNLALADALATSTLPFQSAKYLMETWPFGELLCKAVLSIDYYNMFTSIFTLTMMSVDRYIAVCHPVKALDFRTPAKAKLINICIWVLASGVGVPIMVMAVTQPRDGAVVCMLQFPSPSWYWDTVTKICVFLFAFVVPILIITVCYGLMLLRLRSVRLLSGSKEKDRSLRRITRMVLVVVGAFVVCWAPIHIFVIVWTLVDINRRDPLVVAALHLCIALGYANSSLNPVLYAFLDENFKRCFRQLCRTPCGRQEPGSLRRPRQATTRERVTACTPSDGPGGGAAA
Delta-type opioid receptor (Mus musculus), sequence (P32300 whole entry): as above
Mu-type opioid receptor (Mus musculus, UniProt P42866), sequence (P42866 whole entry): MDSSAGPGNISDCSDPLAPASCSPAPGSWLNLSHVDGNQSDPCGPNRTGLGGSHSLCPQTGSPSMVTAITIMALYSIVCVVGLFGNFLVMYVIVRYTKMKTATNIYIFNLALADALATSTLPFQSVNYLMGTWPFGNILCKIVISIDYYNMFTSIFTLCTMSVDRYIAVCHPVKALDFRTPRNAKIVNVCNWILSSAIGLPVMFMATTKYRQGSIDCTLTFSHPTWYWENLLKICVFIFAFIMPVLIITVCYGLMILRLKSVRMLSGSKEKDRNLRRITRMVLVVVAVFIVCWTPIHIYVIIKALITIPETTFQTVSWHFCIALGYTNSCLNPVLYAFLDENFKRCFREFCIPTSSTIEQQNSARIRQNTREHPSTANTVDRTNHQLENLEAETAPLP

Question: Which results are given for `Cc1cc(O)cc(C)c1C[C@H](N)C(=O)N1Cc2ccccc2C[C@H]1C(=O)NCC(=O)Nc1ccccc1` (H-[Dmt]-[Tic]-Gly-NHPh)?
Answer: Kb [1]: 33.9 nM; Kb [2]: 0.912 nM

Question: `CC(C)[C@H](NC(=O)[C@H](CC(=O)O)NC(=O)[C@H](Cc1ccccc1)NC(=O)[C@@H](C)NC(=O)[C@@H](N)Cc1ccc(O)cc1)C(=O)N[C@H](C(=O)NCC(N)=O)C(C)C` [DELTORPHIN C] was tested. Which Kb [3] did it give?
Answer: 31.6 nM

Question: How did the Kb [4] turn out when `Cc1cc(O)cc(C)c1C[C@H](N)C(=O)N1Cc2ccccc2C[C@H]1C(=O)NCc1nc2ccccc2[nH]1` was run?
Answer: 0.2 nM

Question: What about the Kb [3] of the same molecule?
Answer: 35.5 nM

Question: For `Cc1cc(O)cc(C)c1C[C@H](N)C(=O)N1Cc2ccccc2C[C@H]1C(=O)NCCc1nc2ccccc2[nH]1`, which Ki [5] is on record?
Answer: 0.067 nM

Question: What about the Ki [6] of the same molecule?
Answer: 5.49 nM

Question: And the EC50 [7]?
Answer: 107 nM

Question: With `Cc1cc(O)cc(C)c1C[C@H](N)C(=O)N1Cc2ccccc2CC1CO` (stereo partly specified) as the molecule, how does the Ki [5] read?
Answer: 0.44 nM

Question: And the Ki [6]?
Answer: 151 nM

Question: What about the Activity [8] of the same molecule?
Answer: -7

Question: How did the Activity [8] turn out when `Cc1cc(O)cc(C)c1C[C@H](N)C(=O)N1Cc2ccccc2C[C@H]1C(=O)O` (H-[Dmt]-[Tic]-OH) was run?
Answer: -8.2

Question: With `Cc1cc(O)cc(C)c1C[C@H](N)C(=O)N1Cc2ccccc2C[C@H]1C(=O)N[C@@H](C)C(N)=O` (H-[Dmt]-[Tic]-Ala-NH2) as the molecule, how does the Kb [9] read?
Answer: 10 nM

Question: Which EC50 [10] does the source give for `C[C@@H](NC(=O)[C@@H](N)Cc1ccc(O)cc1)C(=O)N[C@@H](Cc1ccccc1)C(=O)NCC(=O)N[C@@H](Cc1ccc(O)cc1)C(=O)N1CCC[C@H]1C(=O)N[C@@H](CO)C(N)=O` [DERMORPHIN] here?
Answer: 0.708 nM

Question: `Cc1cc(O)cc(C)c1C[C@H](N)C(=O)N1Cc2ccccc2C[C@H]1c1nc2ccccc2[nH]1` was tested. Which Ki [5] did it give?
Answer: 0.13 nM

Question: What about the Ki [6] of the same molecule?
Answer: 7.22 nM

Question: What about the Kb [9] of the same molecule?
Answer: 12.6 nM

Question: Which Ki [5] does the source give for `Cc1cc(O)cc(C)c1C[C@H](N)C(=O)N1Cc2ccccc2C[C@H]1C(=O)NCC(=O)NCc1ccccc1` (H-[Dmt]-[Tic]-Gly-NHBn) here?
Answer: 0.031 nM

Question: What about the Ki [6] of the same molecule?
Answer: 0.16 nM

Question: What about the EC50 [7] of the same molecule?
Answer: 2.69 nM

Question: Which Activity [8] does the source give for `Cc1cc(O)cc(C)c1C[C@H](N)C(=O)N1Cc2ccccc2CC1C(N)=O` (stereo partly specified) (H-[Dmt]-[ξTic]-NH2) here?
Answer: -7.2
